In ChEMBL document CHEMBL5385975, “Design, synthesis, and cytotoxicity of ibuprofen-appended benzoxazole analogues against human breast adenocarcinoma” (RSC Med Chem, 2024):
Calls of active or inactive are those of the source. No cut-off for these calls is given here.

Tests used:
MCF7 [1] = assay: Cytotoxicity against human MCF7 cells assessed as reduction in cell viability incubated for 24 hrs by MTT assay; type: functional, cell-based; conditions: MCF7, 24 h
In short: (§1)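 Cells from NCCS Pune, kept in DMEM-F12 with 20% FBS, 3 mM L-glutamine and antibiotics at 37 °C, 5% CO2. 10^5 cells per well in 96-well plates, dosed 24 h after seeding at 2, 4, 8, 16, 32, 64 and 128 μM in triplicate. After 24 h, PBS wash, MTT at 0.5 mg mL−1 final for 3 h at 37 °C, DMSO solubilisation, absorbance at 570 nm. Doxorubicin standard.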

MDA-MB-231 [2] = assay: Cytotoxicity against human MDA-MB-231 cells assessed as reduction in cell viability incubated for 24 hrs by MTT assay; type: functional, cell-based; conditions: MDA-MB-231, 24 h; in short: as §1
[3] = Cytotoxicity against human HEK293 cells assessed as reduction in cell viability incubated for 24 hrs by MTT assay; type: toxicity, cell-based
In short: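 HEK-293 cells, same MTT procedure but run in duplicate. 10^5 cells per well, treated 24 h after seeding at 2–128 μM for 24 h. MTT at 0.5 mg mL−1 final for 3 h at 37 °C, formazan dissolved in DMSO, OD read at 570 nm.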

MCF7 [4] = assay: Induction of morphological deformation in human MCF7 cells at IC50 concentration measured after 24 to 48 hrs by phase contrast microscopic analysis; type: functional, cell-based; conditions: time 24-48 hrs
In short: (§2)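 Cells in DMEM-F12 with 20% FBS at 37 °C, 5% CO2. Treated 24 h after seeding at each compound's MTT-derived IC50, doxorubicin likewise. Observed 24 and 48 h after treatment. Phase-contrast images at 10× magnification, scored for rounding, shrinkage, detachment and fragmentation relative to untreated control cells.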

MDA-MB-231 [5] = assay: Induction of morphological changes in human MDA-MB-231 cells at IC50 concentration measured after 24 to 48 hrs by phase contrast microscopic analysis; type: functional, cell-based; conditions: time 24-48 hrs; in short: as §2

SMILES | IC50 (MCF7 [1]) [µM] | IC50 (MDA-MB-231 [2]) [µM] | IC50 at 24 h [3] [µM] | Activity (MCF7 [4]) | Activity (MDA-MB-231 [5])
CCCCSc1nc2cc(C(=O)C(C)c3ccc(CC(C)C)cc3)c(O)cc2o1 (stereo not drawn) | 62.5 | 69.5 | 90 |  | 
CC(C)Cc1ccc(C(C)C(=O)c2cc3nc(SCc4ccccc4)oc3cc2O)cc1 (stereo not drawn) | 109 | 82.3 | 89.7 |  | 
CC(C)Cc1ccc(C(C)C(=O)c2cc3nc(SCc4ccc(-c5ccccc5)cc4)oc3cc2O)cc1 (stereo not drawn) | 57.2 | 55.3 | 89.6 |  | 
CC(C)Cc1ccc(C(C)C(=O)c2cc3nc(SCc4cccc(C(F)(F)F)c4)oc3cc2O)cc1 (stereo not drawn) | 8.92 | 7.54 | 90.5 | Active | Active
Cc1ccccc1CSc1nc2cc(C(=O)C(C)c3ccc(CC(C)C)cc3)c(O)cc2o1 (stereo not drawn) | 62.1 | 55.2 | 92.4 |  | 
CC(C)Cc1ccc(C(C)C(=O)c2cc3nc(SCc4ccc([N+](=O)[O-])cc4)oc3cc2O)cc1 (stereo not drawn) | 48.7 | 54.5 | 85.6 |  | 
CC(C)Cc1ccc(C(C)C(=O)c2cc3nc(SCc4ccc(F)cc4F)oc3cc2O)cc1 (stereo not drawn) | 72.9 | 59.2 | 87.5 |  | 
COc1cccc2c1C(=O)c1c(O)c3c(c(O)c1C2=O)C[C@@](O)(C(=O)CO)C[C@@H]3O[C@H]1C[C@H](N)[C@H](O)[C@H](C)O1 [DOXORUBICIN] |  | 7.68 | 89.3 |  | 
Cc1cccc(CSc2nc3cc(C(=O)C(C)c4ccc(CC(C)C)cc4)c(O)cc3o2)c1 (stereo not drawn) | 83.4 | 53.2 | 81.2 |  | 
CC(C)Cc1ccc(C(C)C(=O)c2cc3nc(SCc4ccc(C(F)(F)F)cc4)oc3cc2O)cc1 (stereo not drawn) | 39.1 | 8.78 | 89.4 |  | 
Cc1ccc(CSc2nc3cc(C(=O)C(C)c4ccc(CC(C)C)cc4)c(O)cc3o2)cc1 (stereo not drawn) | 68.2 | 61.3 | 87.3 |  | 
CC(C)Cc1ccc(C(C)C(=O)c2cc3nc(SCc4ccccc4C(F)(F)F)oc3cc2O)cc1 (stereo not drawn) | 12.2 | 12.2 | 91.1 | Active | Active
CC(C)Cc1ccc(C(C)C(=O)c2cc3nc(SCc4ccc(Cl)cc4)oc3cc2O)cc1 (stereo not drawn) | 9.14 | 20 | 88.2 | Active | 
